Experimental findings from ChEMBL document CHEMBL3593191, “Ethyl 2-((4-Chlorophenyl)amino)thiazole-4-carboxylate and Derivatives Are Potent Inducers of Oct3/4” (2015) are described below.

Active and inactive are the calls of the source. No cut-off for these calls is given here.

The target in test [1] is POU domain, class 5, transcription factor 1 (Homo sapiens) (UniProt Q01860). Kind of test: Activation of Oct3/4 (unknown origin) expressed in HEK293 cells after 72 hrs by luciferase reporter gene assay relative to control. It is filed as cell-based. Put shortly:
(§1)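 HEK293 cells stably carrying luciferase under a human Oct3/4 promoter (HEK-Oct3/4), or NCCIT cells lentivirally transduced with an Oct3/4 transcriptional response element reporter (NCCIT-Oct3/4, kept under 400 ng/mL puromycin). Cells seeded at 100,000/well for 24 h, then treated with compound. Lysed for 10 min at 37°C, luciferin/ATP mix added, read after 3 min. Signal given as percent of control cells; at least five independent experiments.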
(Reporter assays use an easily measured gene product as a stand-in for the process of interest.)

Test [2] has as its system HEK293. Kind of test: Increase of Oct3/4 expression in human HEK293 cells after 72 hrs by immunoblotting. Type of test: functional, cell-based. The essentials: (§2)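 Immunoblot. Compound-treated cells lysed in urea lysis buffer (6 M urea, 0.5% Triton X-100, protease/phosphatase inhibitors). 40 µg total protein run on 10% SDS-PAGE. Probed with Oct3/4, Nanog or Lin28 antibodies, with vinculin or β-actin as loading control. Primary antibody 1:1000 overnight at 4°C, secondary 1:10,000 for 1 h at RT; ECL detection.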

For test [3], the target named is POU domain, class 5, transcription factor 1 (Homo sapiens) (UniProt Q01860). In words: Activation of Oct3/4 in human fibroblasts assessed as co-expression of Oct3/4 and Sox2 after 5 days by immunocytochemistry analysis. Put shortly: (§3)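 Primary human fibroblasts seeded at 10,000 cells/well on Geltrex. After 24 h, treated for 5 days in DMEM/F12 with 20% knockout serum replacement, 10 ng/mL bFGF and 1 mM β-mercaptoethanol. Fixed in 4% PFA, blocked with 5% goat serum/0.3% Triton. Stained overnight at 4°C for Oct3/4 (1:400), Nanog (1:1000), Sox2 (1:100) or Klf4 (1:100), then Alexa 594/488 secondary for 1 h.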

Test [4] shares this target. In words: Activation of Oct3/4 in human fibroblasts assessed as increase of Rex1 gene expression after 48 hrs by RT-PCR analysis relative to control. The essentials:
(§4)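 qRT-PCR of pluripotency-related genes in compound-treated HEK293 cells or primary human skin fibroblasts, against an endogenous control gene. Values normalized to DMSO-treated cells as mean ± SD of quadruplicates, representative of two independent experiments.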

For test [5] the target is unchanged. In words: Activation of Oct3/4 (unknown origin) expressed in human NCCIT cells at 5 uM after 72 hrs by luciferase reporter gene assay relative to control. Type of test: cell-based.
Test [6] shares this target. Kind of test: Activation of Oct3/4 in human fibroblasts assessed as repression of N-cadherin gene expression after 48 hrs by RT-PCR analysis relative to control. Put shortly:
as §4

The target is the same in test [7]. In words: Activation of Oct3/4 (unknown origin) expressed in human NCCIT cells at 20 uM after 2 hrs by luciferase reporter gene assay relative to control. Type of test: cell-based.
For test [8] the target is unchanged. Kind of test: Activation of Oct3/4 (unknown origin) expressed in human HEK293 cells after 48 hrs by luciferase reporter gene assay relative to control. It is filed as cell-based. The essentials:
as §1

Test [9] has the same target. In words: Activation of Oct3/4 (unknown origin) expressed in human HeLa cells assessed as accumulation of Nanog after 72 hrs by immunoblotting. It is filed as cell-based. The essentials:
as §2
(In general: Immunoblotting shows a protein as a band on a membrane.)

For test [10] the target is unchanged. Kind of test: Activation of Oct3/4 (unknown origin) transcriptional activity expressed in human NCCIT cells at 20 uM by luciferase reporter gene assay relative to control. As to conditions: TDE = time-dependent effect. Type of test: cell-based. Put shortly:
as §1

Test [11] relates to Fibroblast. In words: Increase of Oct3/4 gene expression in human fibroblasts after 48 hrs by RT-PCR analysis relative to control. Type of test: functional. Put shortly: as §4
The target of test [12] is POU domain, class 5, transcription factor 1 (Homo sapiens) (UniProt Q01860). Kind of test: Activation of Oct3/4 (unknown origin) expressed in HEK293 cells assessed as accumulation of Nanog after 72 hrs by immunoblotting. Type of test: cell-based. Put shortly: as §2
Test [13] shares this target. Kind of test: Activation of Oct3/4 in human fibroblasts assessed as increase of Nanog gene expression after 48 hrs by RT-PCR analysis relative to control. The essentials:
as §4

The target is the same in test [14]. Kind of test: Activation of Oct3/4 (unknown origin) expressed in human HeLa cells after 72 hrs by luciferase reporter gene assay relative to control. It is filed as cell-based.
For test [15] the target is unchanged. In words: Activation of Oct3/4 (unknown origin) expressed in HEK293 cells assessed as increase of Lin28 gene expression after 72 hrs by RT-PCR analysis. Type of test: cell-based. Put shortly: as §4
Test [16] has the same target. In words: Activation of Oct3/4 (unknown origin) expressed in HEK293 cells at 20 uM after 72 hrs by luciferase reporter gene assay relative to control. Type of test: cell-based. The essentials:
as §1

For test [17] the target is unchanged. Kind of test: Activation of Oct3/4 in human fibroblasts assessed as increase of Lin28 gene expression after 48 hrs by RT-PCR analysis relative to control. Put shortly: as §4
For test [18] the target is unchanged. In words: Activation of Oct3/4 (unknown origin) expressed in HEK293 cells assessed as increase of Nanog gene expression after 72 hrs by RT-PCR analysis. It is filed as cell-based. The essentials:
as §4

Test [19] shares this target. Kind of test: Activation of Oct3/4 in human fibroblasts assessed as co-expression of Nanog and Klf4 after 5 days by immunocytochemistry analysis. The essentials:
as §3

The target is the same in test [20]. In words: Activation of Oct3/4 (unknown origin) transcriptional activity expressed in human NCCIT cells after 72 hrs by luciferase reporter gene assay relative to control. Type of test: cell-based. The essentials:
as §1

Test [21] has as its system HEK293. Kind of test: Increase of Oct3/4 gene expression in human HEK293 cells after 72 hrs by RT-PCR analysis. It is filed as functional, cell-based. Put shortly: as §4
For test [22], the target named is POU domain, class 5, transcription factor 1 (Homo sapiens) (UniProt Q01860). In words: Activation of Oct3/4 in human fibroblasts assessed as increase of Lin28 protein expression after 72 hrs by immunoblotting relative to control. Put shortly:
as §2

For test [23] the target is unchanged. In words: Activation of Oct3/4 (unknown origin) expressed in HEK293 cells at 40 uM after 72 hrs by luciferase reporter gene assay relative to control. It is filed as cell-based. The essentials: as §1
Test [24] shares this target. Kind of test: Activation of Oct3/4 (unknown origin) expressed in HEK293 cells assessed as increase of Sox2 gene expression after 72 hrs by RT-PCR analysis. It is filed as cell-based. The essentials:
as §4

For test [25] the target is unchanged. Kind of test: Activation of Oct3/4 (unknown origin) expressed in human NCCIT cells assessed as accumulation of Nanog after 72 hrs by immunoblotting. It is filed as cell-based. The essentials: as §2
Test [26] shares this target. In words: Activation of Oct3/4 in human fibroblasts assessed as increase of Nanog protein expression after 72 hrs by immunoblotting relative to control. Put shortly: as §2
Test [27] has as its system Fibroblast. Kind of test: Induction of endogenous cellular parameters in human fibroblasts assessed as increase in ALP-FITC signal using propidium iodide staining after 5 days. Type of test: functional, cell-based.
The target in test [28] is POU domain, class 5, transcription factor 1 (Homo sapiens) (UniProt Q01860). In words: Activation of Oct3/4 (unknown origin) expressed in HEK293 cells assessed as […] of Rex1 gene expression after 72 hrs by RT-PCR analysis. Type of test: cell-based. Put shortly:
as §4

POU domain, class 5, transcription factor 1 (Homo sapiens), sequence (Q01860 whole entry, the tested form may be a part): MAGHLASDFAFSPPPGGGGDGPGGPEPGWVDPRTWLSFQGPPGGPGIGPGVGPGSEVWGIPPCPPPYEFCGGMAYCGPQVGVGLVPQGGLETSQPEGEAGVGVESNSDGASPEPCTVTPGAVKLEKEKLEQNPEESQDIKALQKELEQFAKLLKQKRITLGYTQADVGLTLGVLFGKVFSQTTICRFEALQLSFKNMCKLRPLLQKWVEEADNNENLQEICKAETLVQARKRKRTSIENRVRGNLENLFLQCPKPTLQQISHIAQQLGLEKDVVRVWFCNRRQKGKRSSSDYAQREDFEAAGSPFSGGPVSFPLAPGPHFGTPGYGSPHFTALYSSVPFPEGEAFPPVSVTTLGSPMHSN

On to `O=C(O)c1csc(Nc2cccc(Cl)c2)n1`, for which the outcome in [1] was inactive.
As for `CCOC(=O)c1csc(Nc2ccc(Nc3nc(C(=O)OCC)cs3)cc2)n1`, in [1], the result was inactive.
With `CCOC(=O)c1csc(Nc2cccc(Cl)c2)n1`, the outcome in test [1] was Active.
Same read-out and setting: for `O=C(O)c1csc(Nc2ccc(Cl)cc2)n1` the value was “inactive”; for `CCCCNc1nc(C(=O)OCC)cs1`, “inactive”.
Take `CCOC(=O)c1csc(Nc2ccc(Cl)cc2)n1`: the Activity result is “Dose-dependent effect” with HEK293 [2]; “Dose-dependent effect” in [9]; “tde” in test [10]; “Dose-dependent effect” in [14]; “Dose-dependent effect” in test [20]. Besides, the outcome in test [3], in [5], in test [6], in test [7], in test [12] and in [18] was Active. Further, the outcome (in test [19]; with HEK293 [21]; in test [22]; in test [24]; in test [25]; in test [1]) was Active. Besides, the result (in test [26]; with Fibroblast [27]; in [28]) was Active. The fold change (FC) is 30 in test [4]; 15 with Fibroblast [11]; 2 in test [13]; 2 in test [16]; 20 in test [17]; 4 in [20]. In test [23], this compound had a fold change (FC) of 3.5. The outcome in [8] and in test [15] was inactive.
As to `CCOC(=O)c1csc(NC(C)=O)n1`, the result in test [1] was inactive.
On the same count and under the same terms, the same measure for `CCOC(=O)c1csc(NCc2ccccc2)n1`: “inactive”; for `CCOC(=O)c1csc(N)n1`: “inactive”; for `CCOC(=O)c1csc(Nc2ccc(Cl)cc2Cl)n1`: “Active”.
With `C=CCNc1nc(C(=O)OCC)cs1`, the result in test [1] was inactive.
Still for that read-out and setting: the same measure for `CCOC(=O)c1csc(Nc2cccc(F)c2)n1`: “Active”; for `CCOC(=O)c1csc(Nc2ccccc2)n1`: “Active”.
On the same count and under the same terms, for `CN(C)CCCNC(=O)c1csc(Nc2ccc(Cl)cc2)n1` the value was “inactive”; for `O=C(O)c1csc(Nc2ccc(Cl)cc2Cl)n1`, “inactive”.
On to `O=C(O)c1csc(Nc2cc(Cl)ccc2Cl)n1`, for which the outcome in [1] was inactive.
As to `CCOC(=O)c1csc(Nc2ccc(Cl)c(Cl)c2)n1`, the result in test [1] was Active.
